Values after ≈ are worked out from the molar mass of the structure shown.
Tests used:
Candida albicans [1] = test: Antifungal activity against Candida albicans SC5314 after 24 hrs by serial dilution method; assay type: functional; conditions: SC5314, 24 h
Summary of the method: (§1)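 MIC by broth serial dilution per NCCLS/CLSI (M27-A3 yeasts, M38-A2 filamentous) in 96-well plates; ATCC strains plus clinical isolates; C. parapsilosis 22019 run as quality-control strain in every assay. Compounds dissolved in DMSO, serially diluted in growth medium; incubation 35 °C; MIC read at 24 h (Candida), 48 h (A. fumigatus), 72 h (C. neoformans).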

Candida albicans [2] = test: Antifungal activity against Candida albicans Y0109 after 24 hrs by serial dilution method; assay type: functional; conditions: Y0109, 24 h; summary of the method: as §1
Candida parapsilosis = test: Antifungal activity against Candida parapsilosis 22019 after 24 hrs by serial dilution method; assay type: functional; conditions: Lodderomyces parapsilosis, 22019, 24 h; summary of the method: as §1
Cryptococcus neoformans = test: Antifungal activity against Cryptococcus neoformans 32609 after 72 hrs by serial dilution method; assay type: functional; conditions: Cryptococcus neoformans, 32609, 72 h; summary of the method: as §1
Nakaseomyces glabratus = test: Antifungal activity against Candida glabrata 537 after 24 hrs by serial dilution method; assay type: functional; conditions: Nakaseomyces glabratus, 537, 24 h; summary of the method: as §1
Aspergillus fumigatus = test: Antifungal activity against Aspergillus fumigatus 7544 after 48 hrs by serial dilution method; assay type: functional; conditions: Aspergillus fumigatus, 7544, 48 h; summary of the method: as §1
Liver microsome = test: Intrinsic clearance in human liver microsomes assessed per mg of protein at 0.1 uM measured up to 60 mins by MS analysis; conditions: 1 h

C[C@@H](N1Cc2sc(-c3cccnc3)cc2C1=O)[C@](O)(Cn1cncn1)c1ccc(F)cc1F
MIC (Candida albicans [1]): 0.0156 µg/mL (≈ 0.0334 µM)
MIC (Candida albicans [2]): 0.0156 µg/mL (≈ 0.0334 µM)
MIC (Candida parapsilosis): 0.0156 µg/mL (≈ 0.0334 µM)
MIC (Cryptococcus neoformans): 0.0156 µg/mL (≈ 0.0334 µM)
MIC (Nakaseomyces glabratus): 0.0156 µg/mL (≈ 0.0334 µM)
MIC (Aspergillus fumigatus): 16 µg/mL (≈ 34.2 µM)

C[C@@H](N1Cc2cc(-c3cncc(F)c3)sc2C1=O)[C@](O)(Cn1cncn1)c1ccc(F)cc1F
MIC (Candida albicans [1]): 0.0312 µg/mL (≈ 0.0644 µM)
MIC (Candida albicans [2]): 0.0312 µg/mL (≈ 0.0644 µM)
MIC (Candida parapsilosis): 0.0312 µg/mL (≈ 0.0644 µM)
MIC (Cryptococcus neoformans): 0.0312 µg/mL (≈ 0.0644 µM)
MIC (Nakaseomyces glabratus): 0.25 µg/mL (≈ 0.515 µM)
MIC (Aspergillus fumigatus): 4 µg/mL (≈ 8.24 µM)

C[C@@H](N1Cc2sc(Br)cc2C1=O)[C@](O)(Cn1cncn1)c1ccc(F)cc1F
MIC (Candida albicans [1]): 0.0312 µg/mL (≈ 0.0666 µM)
MIC (Candida albicans [2]): 0.0625 µg/mL (≈ 0.133 µM)
MIC (Candida parapsilosis): 0.0625 µg/mL (≈ 0.133 µM)
MIC (Cryptococcus neoformans): 0.125 µg/mL (≈ 0.266 µM)
MIC (Nakaseomyces glabratus): 0.125 µg/mL (≈ 0.266 µM)
MIC (Aspergillus fumigatus): 32 µg/mL (≈ 68.2 µM)

COc1ccc(-c2cc3c(s2)C(=O)N([C@H](C)[C@](O)(Cn2cncn2)c2ccc(F)cc2F)C3)cc1
MIC (Candida albicans [1]): 0.0156 µg/mL (≈ 0.0314 µM)
MIC (Candida albicans [2]): 0.0156 µg/mL (≈ 0.0314 µM)
MIC (Candida parapsilosis): 0.0625 µg/mL (≈ 0.126 µM)
MIC (Cryptococcus neoformans): 0.0625 µg/mL (≈ 0.126 µM)
MIC (Nakaseomyces glabratus): 0.0625 µg/mL (≈ 0.126 µM)
MIC (Aspergillus fumigatus): 4 µg/mL (≈ 8.06 µM)

C[C@@H](N1Cc2sc(-c3cncnc3)cc2C1=O)[C@](O)(Cn1cncn1)c1ccc(F)cc1F
MIC (Candida albicans [1]): 0.0156 µg/mL (≈ 0.0333 µM)
MIC (Candida albicans [2]): 0.0156 µg/mL (≈ 0.0333 µM)
MIC (Candida parapsilosis): 0.0156 µg/mL (≈ 0.0333 µM)
MIC (Cryptococcus neoformans): 0.0078 µg/mL (≈ 0.0166 µM)
MIC (Nakaseomyces glabratus): 0.0156 µg/mL (≈ 0.0333 µM)
MIC (Aspergillus fumigatus): 32 µg/mL (≈ 68.3 µM)

COc1ccc(-c2cc3c(s2)CN([C@H](C)[C@](O)(Cn2cncn2)c2ccc(F)cc2F)C3=O)cn1
MIC (Candida albicans [1]): 0.0156 µg/mL (≈ 0.0314 µM)
MIC (Candida albicans [2]): 0.0156 µg/mL (≈ 0.0314 µM)
MIC (Candida parapsilosis): 0.0156 µg/mL (≈ 0.0314 µM)
MIC (Cryptococcus neoformans): 0.0156 µg/mL (≈ 0.0314 µM)
MIC (Nakaseomyces glabratus): 0.0156 µg/mL (≈ 0.0314 µM)
MIC (Aspergillus fumigatus): 64 µg/mL (≈ 129 µM)

C[C@@H](N1Cc2cc(Br)sc2C1=O)[C@](O)(Cn1cncn1)c1ccc(F)cc1F
MIC (Candida albicans [1]): 0.0156 µg/mL (≈ 0.0332 µM)
MIC (Candida albicans [2]): 0.0156 µg/mL (≈ 0.0332 µM)
MIC (Candida parapsilosis): 0.0156 µg/mL (≈ 0.0332 µM)
MIC (Cryptococcus neoformans): 0.0625 µg/mL (≈ 0.133 µM)
MIC (Nakaseomyces glabratus): 0.0625 µg/mL (≈ 0.133 µM)
MIC (Aspergillus fumigatus): 0.25 µg/mL (≈ 0.533 µM)
CLH (Liver microsome): 5 µL/min/mg

COc1ccc(-c2cc3c(s2)C(=O)N([C@H](C)[C@](O)(Cn2cncn2)c2ccc(F)cc2F)C3)cn1
MIC (Candida albicans [1]): 0.0156 µg/mL (≈ 0.0314 µM)
MIC (Candida albicans [2]): 0.0312 µg/mL (≈ 0.0628 µM)
MIC (Candida parapsilosis): 0.0312 µg/mL (≈ 0.0628 µM)
MIC (Cryptococcus neoformans): 0.0312 µg/mL (≈ 0.0628 µM)
MIC (Nakaseomyces glabratus): 0.125 µg/mL (≈ 0.251 µM)
MIC (Aspergillus fumigatus): 8 µg/mL (≈ 16.1 µM)

C[C@@H](N1Cc2sc(-c3ccc(C#N)nc3)cc2C1=O)[C@](O)(Cn1cncn1)c1ccc(F)cc1F
MIC (Candida albicans [1]): 0.0156 µg/mL (≈ 0.0317 µM)
MIC (Candida albicans [2]): 0.0156 µg/mL (≈ 0.0317 µM)
MIC (Candida parapsilosis): 0.0156 µg/mL (≈ 0.0317 µM)
MIC (Cryptococcus neoformans): 0.0156 µg/mL (≈ 0.0317 µM)
MIC (Nakaseomyces glabratus): 0.0625 µg/mL (≈ 0.127 µM)
MIC (Aspergillus fumigatus): 32 µg/mL (≈ 65 µM)

C[C@@H](N1Cc2sc(-c3cncc(F)c3)cc2C1=O)[C@](O)(Cn1cncn1)c1ccc(F)cc1F
MIC (Candida albicans [1]): 0.0078 µg/mL (≈ 0.0161 µM)
MIC (Candida albicans [2]): 0.0156 µg/mL (≈ 0.0321 µM)
MIC (Candida parapsilosis): 0.0156 µg/mL (≈ 0.0321 µM)
MIC (Cryptococcus neoformans): 0.0078 µg/mL (≈ 0.0161 µM)
MIC (Nakaseomyces glabratus): 0.0625 µg/mL (≈ 0.129 µM)
MIC (Aspergillus fumigatus): > 64 µg/mL

C[C@@H](N1CCc2nc(-c3cncnc3)sc2C1)[C@](O)(Cn1cncn1)c1ccc(F)cc1F
MIC (Candida albicans [1]): 0.0312 µg/mL (≈ 0.0666 µM)
MIC (Candida albicans [2]): 0.0625 µg/mL (≈ 0.133 µM)
MIC (Candida parapsilosis): 0.0625 µg/mL (≈ 0.133 µM)
MIC (Cryptococcus neoformans): 0.0625 µg/mL (≈ 0.133 µM)
MIC (Nakaseomyces glabratus): 0.0625 µg/mL (≈ 0.133 µM)
MIC (Aspergillus fumigatus): 2 µg/mL (≈ 4.26 µM)

C[C@@H](N1Cc2sc(-c3ccncc3)cc2C1=O)[C@](O)(Cn1cncn1)c1ccc(F)cc1F
MIC (Candida albicans [1]): 0.0156 µg/mL (≈ 0.0334 µM)
MIC (Candida albicans [2]): 0.0156 µg/mL (≈ 0.0334 µM)
MIC (Candida parapsilosis): 0.0312 µg/mL (≈ 0.0668 µM)
MIC (Cryptococcus neoformans): 0.0156 µg/mL (≈ 0.0334 µM)
MIC (Nakaseomyces glabratus): 0.0625 µg/mL (≈ 0.134 µM)
MIC (Aspergillus fumigatus): > 64 µg/mL

Cc1ccc(-c2cc3c(s2)C(=O)N([C@H](C)[C@](O)(Cn2cncn2)c2ccc(F)cc2F)C3)cc1
MIC (Candida albicans [1]): 0.0312 µg/mL (≈ 0.065 µM)
MIC (Candida albicans [2]): 0.0312 µg/mL (≈ 0.065 µM)
MIC (Candida parapsilosis): 0.0625 µg/mL (≈ 0.13 µM)
MIC (Cryptococcus neoformans): 0.0625 µg/mL (≈ 0.13 µM)
MIC (Nakaseomyces glabratus): 0.0625 µg/mL (≈ 0.13 µM)
MIC (Aspergillus fumigatus): 4 µg/mL (≈ 8.32 µM)

C[C@@H](N1Cc2sc(-c3ccccc3)cc2C1=O)[C@](O)(Cn1cncn1)c1ccc(F)cc1F
MIC (Candida albicans [1]): 0.0156 µg/mL (≈ 0.0334 µM)
MIC (Candida albicans [2]): 0.0312 µg/mL (≈ 0.067 µM)
MIC (Candida parapsilosis): 0.0312 µg/mL (≈ 0.067 µM)
MIC (Cryptococcus neoformans): 0.0625 µg/mL (≈ 0.134 µM)
MIC (Nakaseomyces glabratus): 0.0625 µg/mL (≈ 0.134 µM)
MIC (Aspergillus fumigatus): 32 µg/mL (≈ 68.6 µM)

C[C@@H](N1Cc2cc(-c3ccc(Cl)cc3)sc2C1=O)[C@](O)(Cn1cncn1)c1ccc(F)cc1F
MIC (Candida albicans [1]): 0.0156 µg/mL (≈ 0.0311 µM)
MIC (Candida albicans [2]): 0.0156 µg/mL (≈ 0.0311 µM)
MIC (Candida parapsilosis): 0.0625 µg/mL (≈ 0.125 µM)
MIC (Cryptococcus neoformans): 0.0625 µg/mL (≈ 0.125 µM)
MIC (Nakaseomyces glabratus): 0.0625 µg/mL (≈ 0.125 µM)
MIC (Aspergillus fumigatus): 8 µg/mL (≈ 16 µM)

C[C@@H](N1Cc2cc(-c3ccc(F)nc3)sc2C1=O)[C@](O)(Cn1cncn1)c1ccc(F)cc1F
MIC (Candida albicans [1]): 0.125 µg/mL (≈ 0.257 µM)
MIC (Candida albicans [2]): 0.25 µg/mL (≈ 0.515 µM)
MIC (Candida parapsilosis): 0.25 µg/mL (≈ 0.515 µM)
MIC (Cryptococcus neoformans): 0.25 µg/mL (≈ 0.515 µM)
MIC (Nakaseomyces glabratus): 1 µg/mL (≈ 2.06 µM)
MIC (Aspergillus fumigatus): 8 µg/mL (≈ 16.5 µM)

C[C@@H](N1CCc2cc(-c3cncnc3)sc2C1)[C@](O)(Cn1cncn1)c1ccc(F)cc1F
MIC (Candida albicans [1]): 0.25 µg/mL (≈ 0.534 µM)
MIC (Candida albicans [2]): 0.125 µg/mL (≈ 0.267 µM)
MIC (Candida parapsilosis): 0.125 µg/mL (≈ 0.267 µM)
MIC (Cryptococcus neoformans): 0.125 µg/mL (≈ 0.267 µM)
MIC (Nakaseomyces glabratus): 1 µg/mL (≈ 2.13 µM)
MIC (Aspergillus fumigatus): 32 µg/mL (≈ 68.3 µM)

C[C@@H](N1CCn2nc(-c3ccc(C#N)nc3)nc2C1)[C@](O)(Cn1cncn1)c1ccc(F)cc1F
MIC (Candida albicans [1]): 0.0156 µg/mL (≈ 0.0327 µM)
MIC (Candida albicans [2]): 0.0156 µg/mL (≈ 0.0327 µM)
MIC (Candida parapsilosis): 0.0156 µg/mL (≈ 0.0327 µM)
MIC (Cryptococcus neoformans): 0.0625 µg/mL (≈ 0.131 µM)
MIC (Nakaseomyces glabratus): 0.0156 µg/mL (≈ 0.0327 µM)
MIC (Aspergillus fumigatus): 2 µg/mL (≈ 4.19 µM)

Source: ChEMBL document CHEMBL3616399, “Design, synthesis, and structure-activity relationship studies of novel thienopyrrolidone derivatives with strong antifungal activity against Aspergillus fumigates” (Eur J Med Chem, 2015)
